Shown are actives, neighbours in structure and some others; about 2.8% of the full set was active somewhere.
EP2 antag: human EP2 receptor antagonists, primary screen, TR-FRET cAMP, C6 glioma cells; C6 glioma cells expressing human EP2; cells stimulated with saturating PGE2; inhibition, % at 25 µM; actives 0.52% (n = 260,000);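 active = percent inhibition above 40 after rounding to a whole number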;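 note: rat C6 glioma host cells with rolipram phosphodiesterase inhibitor present; the protocol text gives 20 µM as final concentration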
NPY-Y1 antag: NPY-Y1 receptor antagonists, primary screen, cell-based; Neuropeptide Y receptor type 1 (Homo sapiens), P25929; HEK293-CNG Y1 cells, membrane potential fluorescence; NPY at EC95, then isoproterenol; inhibition, % at 3.6 µM; actives 1% (n = 200,000); AID 1040, 2008;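 active = inhibition above the campaign mean inhibition of all tested compounds plus 3 SD, cut at about 20% in these data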;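 note: 0% = DMSO wells given NPY plus isoproterenol and 100% = isoproterenol alone without NPY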
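Assay system: HEK293 Y1/CNG channel cell line; Doses: single compound dose of 3.6 µM, 0.4% DMSO; Timing: dye 3 h, compound 60 min room temperature, stimulation 45 min; Technique: Membrane-potential fluorescent dye readout; Measure: % inhibition of NPY effect.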
EP2 modulator: EP2 receptor modulators, cAMP readout, primary screen, cell-based, HTRF cAMP, PGE2 stimulation | Prostaglandin E2 receptor EP2 subtype (Homo sapiens), P43116 | EP2-expressing cells, cAMP HTRF FRET, PGE2 co-stimulation | induction, % at 25 µM | actives 0.83% (n = 260,000) | AID 940, 2007;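 active = compounds whose cAMP rise, as percent of the full-agonist control response, exceeds 60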;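 note: rat C6 glioma line stably carrying human EP2 under a CMV promoter; the protocol text gives 20 µM as final concentration; 100% = response of wells given 1 µM PGE2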
NPY-Y2 PAM-ag: NPY-Y2 potentiators or agonists, primary screen, cell-based; Neuropeptide Y receptor type 2 (Homo sapiens), P49146; cells expressing NPY-Y2, potentiator/agonist read-out; activation, % at 3.6 µM; actives 0.45% (n = 220,000); in the data active = activation above about 27%;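 note: cells stimulated with NPY near EC25 plus isoproterenol at EC100; 0% = vehicle plus submaximal agonist and 100% = vehicle plus saturating agonist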
Target sequence (P49146 whole entry, looked up): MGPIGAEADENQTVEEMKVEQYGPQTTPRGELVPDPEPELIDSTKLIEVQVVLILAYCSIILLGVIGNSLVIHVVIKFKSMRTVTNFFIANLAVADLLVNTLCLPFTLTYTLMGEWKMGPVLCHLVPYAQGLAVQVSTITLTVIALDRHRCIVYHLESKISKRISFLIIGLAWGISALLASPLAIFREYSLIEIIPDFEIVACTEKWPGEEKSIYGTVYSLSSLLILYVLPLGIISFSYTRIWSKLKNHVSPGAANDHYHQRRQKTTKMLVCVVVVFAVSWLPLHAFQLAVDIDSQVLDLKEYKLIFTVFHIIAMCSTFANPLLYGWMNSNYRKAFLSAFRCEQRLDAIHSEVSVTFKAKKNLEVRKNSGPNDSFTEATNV
NPY1 pot ag: NPY-Y1 receptor potentiators or agonists, primary screen, cell-based | actives 0.37% (n = 220,000) | Neuropeptide Y receptor type 1 (Homo sapiens), P25929 | activation, % at 3.6 µM | NPY-Y1 expressing cells, potentiator/agonist activation; in the data active = activation above about 33%, passing the limit was not always enough;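 note: cells stimulated with NPY at EC10 then isoproterenol at EC100; 0% = low agonist plus stimulus and 100% = saturating agonist plus stimulus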
NPY Y2 blocker: NPY-Y2 receptor antagonists, primary screen, cell-based. actives 0.99% (n = 140,000). inhibition, % at 2.7 µM. Neuropeptide Y receptor type 2 (Homo sapiens), P49146. NPY-Y2 expressing cells, antagonist mode; in the data active = inhibition above about 17%;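 note: 0% = vehicle with agonist challenge and 100% = reference antagonist with challenge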
Active calls of the source: *; · = not tested or not shown; ! = not active in a repeat.

SMILES	EP2 antag	NPY-Y1 antag	EP2 modulator	NPY-Y2 PAM-ag	NPY1 pot ag	NPY Y2 blocker
COC(=O)c1ccccc1NC(=O)CSc1nc(-c2ccco2)cc(C(F)(F)F)n1	6	0	65*!	-3	21	12
Nc1ccc(N=Nc2c(S(=O)(=O)O)cc3ccccc3c2S(=O)(=O)O)cc1	41*	·	18	·	·	·
Cc1cc(C)nc(N2CCC(C(=O)Nc3ccccc3F)CC2)n1	10	·	-8	·	·	·
COc1ccc2[nH]c(=O)c(C(c3nnnn3C3CCCCC3)N3CCCC3)cc2c1 (centres undefined)	8	·	-3	·	·	·
Cc1ccc(C)n1-c1ccc(-c2nnc3n2CCCCC3)s1	59*	-1	28	11	-17	2
O=C(/C(=C\c1ccccc1)c1nc2ccccc2[nH]1)c1ccc(Cl)cc1	7	-2	-17	11	-22	1
COc1ccc(-c2cc(C(F)(F)F)nc(SCC(=O)Nc3ccccc3)n2)cc1OC	6	·	9	·	·	·
CC1(C)CC(N(Cc2ccccc2)Cc2cccnc2)CC(C)(C)N1	7	·	-36	·	·	·
O=C(CSc1ccc(-c2nc3ccccc3[nH]2)cn1)Nc1cccc(F)c1	49*	·	-92	·	·	·
Cc1ccc2c(SCC(=O)NC(C)(C)C)nc(-c3ccc(F)cc3)nc2c1	6	·	-4	·	·	·
CCN1/C(=C/c2ccc3cc(C)ccc3[n+]2CC)Sc2cc(C)ccc21	80*	3	-72	21	-6	·
Cc1nc2cc(Cl)c(NC(=O)C3CCCCC3)cc2c(=O)n1Cc1ccccc1	5	·	106*	·	·	·
CCCC(=O)N1CCN(c2ccc(NC(=O)CC)cc2)CC1	10	·	-15	·	·	·
CCC(=O)c1cn(CC(=O)NCc2cccs2)c2ccccc12	10	·	-70	·	·	·
COc1ccccc1OCCCOc1ccc(C)cc1Br	9	-2	38	4	-14	4
CC1=CC(=O)c2c(O)ccc(O)c2C1=O	84*	-3	-51	9	11	·
O=[N+]([O-])c1ccc(C2CCCC/C2=N/OCc2ccccc2F)c([N+](=O)[O-])c1 (centres undefined)	12	21*	7	-32	-34	18*
COC(=O)/C(=N/Nc1ccc(C)cc1)N1CCCc2ccccc21	3	29*	-3	-6	1	19*
COC(=O)COc1ccc2c(-c3ccc(OC)cc3)cc(=O)oc2c1	10	2	41	98*	98*	5
CC(C)(C)C(=O)N1CCCc2cc(C(O)CN3CCCCC3)ccc21 (centres undefined)	6	·	-11	·	·	·
CCOC(=O)CSc1nc2ccc(NC(=O)CSc3nnnn3Cc3ccccc3)cc2s1	16	-14	-47	99*	104*	-3
Cc1cc(CN2CCCCC2)oc1C(=O)N1CCC2(CC1)Nc1ccccc1-n1cccc12	11	·	-55	·	·	·
COc1ccc(S(=O)(=O)N2CCC(C(=O)Nc3cccc(C)c3C)CC2)cc1C	8	·	-12	·	·	·
Cc1ccc(OCCN2C(=O)C(=O)c3cc(C)ccc32)cc1	6	21*	-25	-24	-18	·
Cc1nc2ccc(C(=O)NCc3noc(-c4ccccc4)n3)cc2s1	8	·	-74	·	·	·
SMILES	EP2 antag	NPY-Y1 antag	EP2 modulator	NPY-Y2 PAM-ag	NPY1 pot ag	NPY Y2 blocker
CCCc1nc(C(C)(C)O)c(C(=O)OCc2oc(=O)oc2C)n1Cc1ccc(-c2ccccc2-c2nn[nH]n2)cc1	10	·	21	·	·	·
Cc1nc(NCCc2ccc(F)cc2)c(C#N)c(C)c1[N+](=O)[O-]	16	1	22	4	-12	1
NCCNC(=O)c1c(O)c2c([nH]c1=O)CCCC2	11	·	-12	·	·	·
CC(=O)C1=C(S(=O)(=O)c2ccc(C)cc2)CS(=O)(=O)C1	97*	-6	-62	-2	8	·
O=C(c1ccc2c(c1)OCO2)N1CCC(c2ccccc2F)CC1	3	·	-28	·	·	·
O=C(NC(=S)Nc1ccc(S(=O)(=O)Nc2nccs2)cc1)c1ccc(Cl)cc1	12	·	-91	·	·	·
CCOc1cccc(C(=O)Nc2nnn(C)n2)c1	13	·	-7	·	·	·
CCCCC[C@H](O)/C=C/C1=C(CCCCCCC(=O)O)C(=O)CC1	27	-1	89*	-8	-20	0
CC1CCc2c(sc3nc(SCC(=O)N4CCCc5ccccc54)[nH]c(=O)c23)C1 (centres undefined)	12	·	24	·	·	·
Fc1ccc(NCc2ccncc2)cc1	3	·	-13	·	·	·
Fc1ccc2[nH]c3c(N4CCN(c5ccccc5)CC4)ncnc3c2c1	88*	3	-44	2	-13	2
Cc1cccc(-n2c(SCC(N)=O)nc3c(c2=O)C2(CCCC2)Cc2ccccc2-3)c1	12	-8	59	39*	48*	-7
COc1ccc([C@H]2[C@H](C(=O)C(C)(C)C)N3N=Cc4ccccc4C3[C@]23N=C(c2ccccc2)OC3=O)cc1 (some centres undefined)	7	27*	4	6	13	1
Cc1cccc(Nc2nc(N)c([N+](=O)[O-])c(NCc3ccco3)n2)c1	2	-3	62*	9	9	2
O=C(O)c1cc([N+](=O)[O-])ccc1C(=O)Nc1ccccc1	4	-4	61*	5	11	1
Nc1nc(Nc2ccc(Cl)cc2)nc(NCc2ccco2)c1[N+](=O)[O-]	1	·	65*	32	13	·
Cc1[nH]c([N+](=O)[O-])c(C)c1C(=O)O	8	·	5	·	·	·
CC(C)(C)c1ccc(OCC(=O)Nc2ncccn2)cc1	8	·	-20	·	·	·
Cc1cc(C)nc(NCC(O)COc2ccccc2C)n1 (centres undefined)	14	-7	-14	5	7	0
O=C(NC1CCCCC1)C(c1ccc(Cl)cc1)N(Cc1ccco1)C(=O)c1ccco1 (centres undefined)	10	·	42	·	·	·
O=C(NCCC1=CCCCC1)C(c1ccccc1)c1ccccc1	13	28*	24	5	-8	12
Nc1nc(Nc2cccc(F)c2)nc2ccccc12	6	-3	-34	43*	42*	-1
Cc1nc(Sc2ccccc2)c(C#N)c(C)c1[N+](=O)[O-]	7	·	61*	9	-6	·

High-throughput results (PubChem)
